Most compounds without a hit are left out; they make up all but 2.2% or so of the library.
STAT3 inh: IL-6 driven STAT3 reporter inhibitors, primary screen, U3A cells, luciferase, luminescence, MLSCN library | IL-6 STAT3-luciferase reporter; host cell line lacks STAT1 | inhibition, % at 5.5 µM | hit rate 0.89% among 190,000;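 active means inhibition above the mean inhibition across all screened compounds plus 3 SD, cut at about 44% in these data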;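 further: 0% = DMSO only wells and 100% = 100 µM nifuroxazide control wells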
PPC-1+TRAIL kill: compounds killing PPC-1 cancer cells with TRAIL present, primary screen, TRAIL potentiator project, ATPLite luminescence, uHTS | PPC-1 cells + TRAIL, ATPLite viability luminescence | cell killing (% activity), % at 4 µM or 5 µM | hit rate 0.41% among 220,000 | AID 1443, 2008;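 active means cell killing above 50% in the first pass at 4 µM, then a duplicate retest at 5 µM averaging 50% or more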;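 further: plate controls were cells with TRAIL plus DMSO for no effect and medium-only wells lacking cells for full effect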
TRAIL sens C8: viability loss with TRAIL in NB7+C8 cells, primary screen, TRAIL sensitizer project, cell-based, ATPlite luminescence; hit rate 1% among 360,000; AID 624354, 2012; inhibition (viability loss, TRAIL sensitization), % at 10 µM;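 active means compounds causing at least 50% loss of cell viability in the single-dose screen, relative to plate controls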
FLuc inh counter: firefly luciferase enzyme inhibitors, primary screen, artefact control for luciferase-based inhibitor screens, biochemical, luminescence, ATPLite; 10 min; inhibition, % at 10 µM; hit rate 1.5% among 200,000;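 active means inhibition above about 50% when tested at 10 µM, limit read from the data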
Target sequence (P08659 whole entry, looked up): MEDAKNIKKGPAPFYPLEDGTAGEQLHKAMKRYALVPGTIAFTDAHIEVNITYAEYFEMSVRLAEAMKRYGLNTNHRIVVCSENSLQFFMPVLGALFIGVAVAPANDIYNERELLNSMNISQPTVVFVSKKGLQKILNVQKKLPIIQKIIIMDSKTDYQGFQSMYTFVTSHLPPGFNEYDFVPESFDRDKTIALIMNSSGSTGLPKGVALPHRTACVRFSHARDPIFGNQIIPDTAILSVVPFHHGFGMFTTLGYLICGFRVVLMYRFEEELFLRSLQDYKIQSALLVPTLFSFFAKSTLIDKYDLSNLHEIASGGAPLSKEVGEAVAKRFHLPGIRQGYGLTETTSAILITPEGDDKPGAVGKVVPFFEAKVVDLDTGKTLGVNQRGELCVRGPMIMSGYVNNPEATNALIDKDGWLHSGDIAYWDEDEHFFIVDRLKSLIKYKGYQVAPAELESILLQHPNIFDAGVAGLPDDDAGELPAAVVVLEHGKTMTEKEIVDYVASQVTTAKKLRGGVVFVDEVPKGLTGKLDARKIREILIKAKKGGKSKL
HSP90 refold inh: HSP90 inhibitors, primary screen, cell lysate, luminescence. Rabbit reticulocyte lysate, luciferase refolding luminescence, 3 h. inhibition, % at 5.6 µM. hit rate 0.91% among 290,000. AID 1789, 2009;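 active means inhibition above the screen-wide mean plus 3 SD, computed separately per campaign, cut at about 16% in these data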;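 further: 0% = DMSO wells and 100% = 60 µM geldanamycin wells; inhibitors lower the luminescence because luciferase stays unfolded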
FLuc act counter: FLuc activators, initial screening, artefact control for FLuc-dependent activation tests, biochemical, ATPlite luminescence. ATPlite luciferase biochemical, 10 min; 0 = ATP-free wells, 1 = DMSO control. activation factor at 10 µM. 200,000 tested, under 10 active;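 active means luciferase activation factor, scaled between plate controls, of at least 2 with compound at 10 µM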
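System: Luciferase/luciferin detection reagent, cell-free biochemical luciferase assay | Medium: PBS buffer for ATP | Dosing: Test compounds dosed from 2 mM stocks in 100% DMSO | Timing: 10 min at ambient temperature | Signal: Luminescence measurement of luciferase light output | Evaluation: Luciferase activation, seen as luminescence increase over controls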
HSP90 confirm: HSP90 inhibitors, confirmation, cell lysate, luminescence | shares compounds with HSP90 refold inh | rabbit reticulocyte lysate, luciferase refolding luminescence, 3 h | inhibition, % at 5.9 µM | hit rate 64% among 2,300; in the data active means inhibition above about 18%;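 further: 0% = vehicle wells and 100% = reference inhibitor wells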
luciferase ctr: firefly luciferase inhibitors, HSP90 counter-screen, confirmation, artefact control for HSP90 inhibitor project, biochemical, luminescence, triplicate; shares compounds with HSP90 refold inh; inhibition, % at 5.9 µM; AID 1847, 2009; hit rate 48% among 2,300; purified native firefly luciferase;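 active means inhibition above the mean inhibition of all tested sample wells plus 3 SD, cut at about 10% in these data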;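 further: 0% = DMSO with luciferase and 100% = wells lacking luciferase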
Starred values were filed as active, the others as inactive; · = no result shown.

SMILES	STAT3 inh	PPC-1+TRAIL kill	TRAIL sens C8	FLuc inh counter	HSP90 refold inh	FLuc act counter	HSP90 confirm	luciferase ctr
CC1(C(=O)NS(=O)(=O)c2cccs2)CCN1C(=O)CC1CCCC1 (stereo unspecified)	·	·	-6	·	·	·	·	·
C/C(=N\NC(=O)c1ccccc1)C1C2C=CC(C2)C1(C)C (stereo unspecified)	·	·	25	·	-6	·	·	·
COc1cc(NS(=O)(=O)c2ccc(NC(=O)c3cccnc3)cc2)ncn1	·	·	9	·	2	·	·	·
COCC(=O)Nc1ccc(N2CCN(c3ccccc3)CC2)c(F)c1	·	·	-5	·	27*	·	-7	-13
Cc1ccc(-c2onc3ccc(C(=O)/C=C/N(C)C)cc23)cc1	·	·	0	·	61*	·	-9	-21
CCc1c(C)nc2ncnn2c1NCCc1ccccc1	42	12	32	-7	-2	1.1	·	·
O=C(c1cc(-c2ccc(Cl)cc2)on1)N1CCCCCC1	·	·	2	·	1	·	·	·
CCOc1ccccc1Nc1nc(-c2sc(NC(=O)c3cccc(Cl)c3)nc2C)cs1	1	2	2	-8	73*	1.1	33*	-5
CCCc1cc(=O)oc2cc(OCc3ccc(C(=O)O)cc3)ccc12	·	·	-6	·	22*	·	16	-22
CCOC(=O)C1=C(C)Nc2ccccc2N/C1=N\S(=O)(=O)c1cc(C(=O)O)ccc1Cl	·	·	-12	·	·	·	·	·
Cc1cc(C)n(CCNC(=O)c2cc(COc3ccc4ncccc4c3)on2)n1	·	14	29	·	-4	·	·	·
Cc1ccc(S(=O)(=O)N2CCCCC2)cc1C(=O)NCc1ccc(S(N)(=O)=O)cc1	·	·	0	·	·	·	·	·
Cc1ccc(-c2nc3ncccn3c2Nc2ccc3c(c2)OCCO3)cc1	1	20	-9	-9	2	1.1	·	·
Cc1cc(N2CCCCC2)n2ncc(-c3ccccc3)c2n1	48*	37	48*	67*	37*	0.3	50*	54*
COc1nc(C)ccc1-c1noc(-c2ccco2)n1	27	22	23	58*	19*	0.4	33*	24*
COc1ccc(C(=O)O/N=C(\N)c2ccccc2)cc1	·	·	85*	·	25*	·	43*	79*
COc1cccc(NC(=O)c2cc3cccc(OC)c3o/c2=N\O)c1	·	·	·	·	11	·	·	·
O=C(NN=Cc1ccccc1Cl)c1ccccc1	·	·	45	·	·	·	·	·
COc1ccc(-c2noc(C3CCCN(C(=O)Nc4ccccc4)C3)n2)cc1 (stereo unspecified)	10	·	0	-2	19*	1	3	-6
Cc1oc2cc3c(C(=O)N4CCCCC4)c(C)oc3cc2c1C(=O)N1CCCCC1	-31	6	1	2	74*	1	68*	33*
CCc1ccc(C(=O)Cn2ccsc2=N)cc1	·	·	59*	·	21*	·	11	-8
CCOC(=O)c1oc2ccc(S(=O)(=O)N3CCC(C)CC3)cc2c1C	10	16	-4	-6	21*	1.1	-2	-9
Oc1ccc(Cl)cc1CNc1cccc2cccnc12	·	·	26	·	27*	·	3	-4
Cc1ccc(OCc2ccc(C(=O)O)o2)c([N+](=O)[O-])c1	2	16	6	9	20*	0.9	44*	-4
COC(=O)c1ccc(COc2ccc3c(c2)CCC3)o1	·	-21	-17	·	23*	·	40*	-16
SMILES	STAT3 inh	PPC-1+TRAIL kill	TRAIL sens C8	FLuc inh counter	HSP90 refold inh	FLuc act counter	HSP90 confirm	luciferase ctr
Cc1ccc2nc(-c3ccc(SCC(=O)Nc4nc(C)cs4)nc3)[nH]c2c1	-16	48	48	28	2	0.7	·	·
COC(=O)c1ccccc1OCCCOc1ccc(C=O)cc1OC	-38	13	8	-4	60*	1	70*	-10
Cc1ccc(NC(=S)/C(=C(\[O-])c2ccc(C)c([N+](=O)[O-])c2)[n+]2ccccc2)cc1C	-9	-7	·	2	31*	1	17*	-16
O=C(CNCc1cccc(Cl)c1)N1CCc2ccccc2C1	·	·	-4	·	0	·	·	·
CC(C(=O)c1ccc(Br)cc1)[n+]1cccc2ccccc21 (stereo unspecified)	·	·	9	·	-2	·	·	·
CCCCNC1=CC(=O)C(=O)c2ccccc21	-1	·	32	3	24*	1	19*	-3
CCOC(=O)N1CCN(C(=O)c2ccc3c(=O)n(Cc4ccc(Cl)cc4)c(=S)[nH]c3c2)CC1	19	14	-9	-1	2	1	·	·
Cc1cc(C)c(C#N)c(SCc2nnc(-c3ccccc3[N+](=O)[O-])o2)n1	-3	40	27	6	-4	0.9	·	·
CN1C(=O)C2(C(C#N)=C(N)N(c3ccc(Cl)cc3)C3=C2C(=O)CC(C)(C)C3)c2ccccc21 (stereo unspecified)	3	26	-6	-6	37*	1.1	-3	-5
NNC(=O)CN1CCCc2ccccc21	-7	45	0	12	25*	0.9	46*	39*
CC(C)(C)c1ccc(NC(=O)c2ccsc2)cc1	·	37	69*	·	24*	·	39*	27*
CC1CCCCN1C(=O)C(=O)c1cn(CC(=O)N2CCCCCC2)c2ccccc12 (stereo unspecified)	·	·	8	·	-1	·	·	·
CC(=O)Nc1ccc(C(=O)COC(=O)c2cc(C)oc2C)c(F)c1	·	·	-1	·	·	·	·	·

Screening data deposited in PubChem BioAssay by several laboratories.
